# Reference: ChEMBL document CHEMBL1131498, “Design, synthesis, and evaluation of the multidrug resistance-reversing activity of D-glucose mimetics of hapalosin” (J Med Chem, 1998)
# What was measured:
# Settings in all cases: Homo sapiens
# [1] = tested on: HL-60; assay: Effective concentration against HL-60/ADR cells using MRP-mediated MDR assay using 2 nM vincristine which results in 50% of the cells being killed in the presence of particular cytotoxic drug.; format: functional, cell-based
# Outline: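 Human promyelocytic leukemia HL-60/ADR cells (MRP-expressing, no P-gp) given varying compound concentrations plus 2 nM vincristine for 48 h. Survival by MTS tetrazolium metabolism (CellTiter AQueous); % killed as decrease vs control cultures. Triplicates, mean ± SD; approximate concentration (μg/mL) giving 50% kill.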
# [2] = tested on: HL-60; assay: Inhibitory concentration against HL-60/ADR cells using MRP-mediated MDR assay using 2 nM vincristine which inhibits cell proliferation by 20% in the absence of particular cytotoxic drug; format: functional
# Outline: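 HL-60/ADR leukemia cells (MRP-expressing) exposed 48 h to varying compound concentrations alone, PBS replacing vincristine. Viability by MTS tetrazolium metabolism (CellTiter AQueous), % decrease vs controls. Triplicates, mean ± SD; approximate concentration (μg/mL) inhibiting proliferation by 20%.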
# [3] = tested on: MCF7; assay: Effective concentration against MCF-7/ADR cells using P-gp-mediated MDR assay using 25 nM actinomycin D which results in 50% of the cells being killed in the presence of particular cytotoxic drug.; format: functional, cell-based
# Outline: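 MCF-7/ADR cells (from NCI, grown in RPMI 1640 + 10% FBS, 50 μg/mL gentamycin) seeded at ~15% confluency, 24 h recovery, then eight doses of compound with 25 nM actinomycin D for 48 h. Survival by sulforhodamine B staining; % killed as decrease in binding vs ethanol solvent controls. Triplicates, mean ± SD; approximate concentration (μg/mL) giving 50% kill read from curves.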
# [4] = tested on: MCF7; assay: Inhibitory concentration against MCF-7/ADR cells using P-gp-mediated MDR assay using 25 nM actinomycin D which inhibit cells proliferation by 20% in the absence of particular cytotoxic drug; format: functional
# Outline: (§1)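 MCF-7/ADR cells (from NCI, RPMI 1640 + 10% FBS, 50 μg/mL gentamycin) seeded at ~15% confluency, 24 h attachment, then eight doses of compound alone (PBS in place of actinomycin D) for 48 h. Sulforhodamine B staining; % kill vs ethanol solvent controls. Triplicates, mean ± SD; approximate concentration (μg/mL) giving 20% growth inhibition.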
# [5] = tested on: MCF7; assay: Inhibitory concentration against MCF-7/ADR cells using P-gp-mediated MDR assay using 25 nM actinomycin D which inhibits cell proliferation by 20% in the absence of particular cytotoxic drug; format: functional; outline: as §1
SMILES,EC50 [1],IC20 [2],EC50 [3],IC20 [4],IC20 [5]
CCCCCCCO[C@@H]1[C@@H](OCc2ccccc2)[C@@H](OCc2ccccc2)O[C@H](CC(C)C)[C@H]1OC,18 µg/mL,> 20 µg/mL,> 20 µg/mL,> 20 µg/mL,
CCCCCCCO[C@@H]1[C@@H](O)[C@@H](OCc2ccccc2)O[C@H](CC(C)C)[C@H]1O,3.5 µg/mL,> 20 µg/mL,6 µg/mL,12 µg/mL,
CCCCCCCO[C@@H]1[C@@H](O)[C@@H](OCc2ccccc2)O[C@H](CC(C)C)[C@H]1OCc1ccc(OC)cc1,1.8 µg/mL,> 20 µg/mL,4 µg/mL,12 µg/mL,
CCCCCCCO[C@@H]1[C@@H](OCc2ccccc2)[C@@H](OCc2ccccc2)O[C@@H]2CO[C@@H](c3ccc(OC)cc3)O[C@@H]12,2.5 µg/mL,> 20 µg/mL,> 20 µg/mL,> 20 µg/mL,
CCCCCCCO[C@@H]1[C@@H](O)[C@@H](OCc2ccccc2)O[C@H](CC(C)C)[C@H]1OC,10 µg/mL,> 20 µg/mL,7 µg/mL,20 µg/mL,
CCCCCCCO[C@@H]1[C@@H](OCc2ccccc2)[C@@H](OCc2ccccc2)O[C@H](CC(C)C)[C@H]1OCc1ccc(OC)cc1,> 20 µg/mL,> 20 µg/mL,> 20 µg/mL,> 20 µg/mL,
CCCCCCCO[C@@H]1[C@@H](O)[C@@H](OCc2ccccc2)O[C@H](CO)[C@H]1O,10 µg/mL,> 20 µg/mL,> 20 µg/mL,> 20 µg/mL,
CCCCCCCO[C@@H]1[C@@H](OCc2ccccc2)[C@@H](OCc2ccccc2)O[C@H](C=C(C)C)[C@H]1OCc1ccc(OC)cc1,> 20 µg/mL,> 20 µg/mL,> 20 µg/mL,> 20 µg/mL,
CCCCCCCO[C@@H]1[C@@H](OCc2ccccc2)[C@@H](OCc2ccccc2)O[C@H](C=O)[C@H]1OCc1ccc(OC)cc1,1.5 µg/mL,1.8 µg/mL,4 µg/mL,5 µg/mL,
CCCCCCCO[C@@H]1[C@@H](OCc2ccccc2)[C@@H](OCc2ccccc2)O[C@H](CO)[C@H]1OCc1ccc(OC)cc1,1.7 µg/mL,6 µg/mL,3 µg/mL,6 µg/mL,
CCCCCCCO[C@@H]1[C@@H](O)[C@@H](OCc2ccccc2)O[C@@H]2CO[C@@H](c3ccc(OC)cc3)O[C@@H]12,2.5 µg/mL,> 20 µg/mL,2.5 µg/mL,12 µg/mL,
CCCCCCCO[C@H]1[C@H](O)[C@@H](CC(C)C)O[C@H](OCc2ccccc2)[C@@H]1OCc1ccccc1,2.5 µg/mL,> 20 µg/mL,6 µg/mL,10 µg/mL,
CCCCCCC[C@H]1OC(=O)C[C@@H](O)[C@H](Cc2ccccc2)N(C)C(=O)[C@H](C(C)C)OC(=O)[C@H]1C [HAPALOSIN],0.7 µg/mL,6 µg/mL,1 µg/mL,,6 µg/mL
COc1ccc(CCN(C)CCCC(C#N)(c2ccc(OC)c(OC)c2)C(C)C)cc1OC (stereo unspecified) [VERAPAMIL],1.8 µg/mL,> 20 µg/mL,1 µg/mL,> 20 µg/mL,
